Assays:
Type in all cases: cell-based
PC6-3 cells [1] = assay: Extracellular dopamine metabolites; conditions: 300 μM
Method in brief: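 NGF-differentiated PC6-3 cells were given test compound (0, 10, 25, 50, 100 or 300 μM; 0.6% DMSO) in HEPES-buffered saline, pH 7.4. Extracellular aliquots taken at 0, 1 and 4 h went into 5% perchloric acid and were centrifuged. DOPAL, DOPAC and DOPET were run on isocratic C18 HPLC (0.1% TFA, 6% ACN), read at 202/280 nm, and quantified against standard curves. Mean ± SD, n = 3.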

PC6-3 cells [2] = assay: DA-supplemented dopamine metabolism; conditions: 10 μM dieldrin, cells spiked with 100 μM DA 15 min prior, 4 h, vs control
Method in brief: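 PC6-3 cells seeded at 6 × 10^4 cells/well, NGF-differentiated (50 ng/mL, 4 days), and given 100 μM DA 15 min before 4 h exposure to test compound (10, 30, 100 or 300 μM) in HEPES-buffered saline. Extracellular DOPAL was measured by capillary C18 HPLC with photodiode-array detection and quantified against a standard curve. Reported as % control; mean ± SEM, n = 3 or 4.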

PC6-3 cells [3] = assay: Cytotoxicity by lactate dehydrogenase; conditions: 4 h, even at high concentrations (900 μM)

ClC1=C(Cl)C2(Cl)C3CC4OC4CC3C1(Cl)C2(Cl)Cl (stereo not drawn) [desmethylene dieldrin, 1,8,9,10,11,11-Hexachloro-4,5-epoxy-2,3-7,6-endotricyclo[6.2.1.0^2,7]undec-9-ene]
increase of extracellular DOPAL concentration (PC6-3 cells [1]): 10 fold

ClC1=C(Cl)[C@]2(Cl)[C@@H]3[C@@H]4C[C@@H]([C@H]5O[C@@H]45)[C@@H]3[C@@]1(Cl)C2(Cl)Cl [dieldrin]
increase in extracellular DOPAL levels (PC6-3 cells [2]): ~200%

ClC1=C(Cl)C2(Cl)C3C4CC(C5OC45)C3C1(Cl)C2(Cl)Cl (stereo not drawn) [endrin]
cytotoxicity (LDH release) (PC6-3 cells [3]): no cytotoxicity
